From ChEMBL document CHEMBL4184212, “Design, synthesis and evaluation against Chikungunya virus of novel small-molecule antiviral agents” (Bioorg Med Chem, 2018)

Legend:
Chikungunya virus = test: Antiviral activity against Chikungunya virus Indian Ocean 889 infected in African green monkey Vero cells assessed as inhibition of virus-induced cytopathic effect after 5 days by MTS/PMS method; type: functional, organism-based; conditions: Indian Ocean 889, Vero, 120 h
[1] = Selectivity index, ratio of CC50 for African green monkey Vero cells to EC50 for Chikungunya virus Indian Ocean 889 infected in African green monkey Vero cells; type: toxicity; conditions: read-out: Ratio CC50/EC50
[2] = Cytotoxicity against African green monkey Vero cells assessed as decrease in cell viability after 5 days by MTS/PMS method; type: cell-based; conditions: chlorocebus sabaeus
Procedure, shortened: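 Uninfected Vero cells in MEM Rega-3 with 2% FBS were treated with compound alongside the antiviral assay. Metabolic activity was read by MTS/PMS, and wells were checked microscopically for morphology changes. CC50 is the concentration reducing metabolic activity by 50%, found by logarithmic interpolation. Values are the mean of ≥3 independent experiments.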

SMILES | EC50 (Chikungunya virus) [µM] | EC90 (Chikungunya virus) [µM] | selectivity ratio [1] | CC50 at 120 h [2] [µM]
CCOc1ccc(/C=N/NC(=O)[C@@H]2C[C@H]2c2ccc(C(C)(C)C)cc2)cc1OCC | 5 | 6.4 | 14 | 72
Cc1ccc(/C=N/NC(=O)/C=C/c2ccc(C(C)(C)C)cc2)cc1 | 5.8 | 10 | 21.4 | 124
C/C(=N\NC(=O)/C=C/c1ccc(C(C)(C)C)cc1)c1ccc(-c2ccccc2)cc1 | > 252 | > 252 | – | –
C/C(=N\NC(=O)/C=C/c1ccc(C(C)(C)C)cc1)c1cnccn1 | 103 | 122 | 1.2 | > 310
CC(C)(C)c1ccc([C@@H]2C[C@H]2C(=O)N/N=C/c2ccc(O)cc2)cc1 | 2.7 | 3.8 | – | –
O=C(/C=C/c1ccccc1)NCc1ccc(C(F)(F)F)cc1 | > 246 | > 246 | – | –
Cc1ccc(/C=N/NC(=O)/C=C/c2ccccc2)cc1 | 93.3 | > 284 | 0.9 | 84.4
Cc1ccc(/C=N/NC(=O)[C@@H]2C[C@H]2c2ccc(C(C)(C)C)cc2)cc1 | 6.6 | – | – | –
Cc1ccc(/C=N/NC(=O)CCc2ccccc2)cc1 | > 375 | > 375 | – | –
CC(C)(C)c1ccc(/C=C/C(=O)N/N=C/c2ccc([N+](=O)[O-])cc2)cc1 | > 285 | > 285 | – | –
COc1ccc(/C(C)=N/NC(=O)[C@@H]2C[C@H]2c2ccccc2)cc1 | 5.6 | 12 | 13 | 72
CCOc1ccc(/C=N/NC(=O)/C=C/c2ccc(C(C)(C)C)cc2)cc1OCC | – | 11 | 32 | 101
COc1ccc(/C=N/NC(=O)/C=C/c2ccc(C(C)(C)C)cc2)cc1 | 5.9 | 38.8 | 19.8 | 117
O=C(CCc1ccccc1)N/N=C/c1ccc(O)cc1 | > 373 | > 373 | – | –
CC(C)(C)c1ccc(/C=C/C(=O)N/N=C/c2ccc(-c3ccccc3)cc2)cc1 | – | – | – | 20.1
CCN(CC)CCCC(C)Nc1ccnc2cc(Cl)ccc12 (centres undefined) [CHLOROQUINE] | – | 21 | – | 89
CC(C)(C)c1ccc(/C=C/C(=O)NCc2ccc(C(F)(F)F)cc2)cc1 | 125 | 47.9 | 0.9 | 115
CCOc1ccc(/C=N/NC(=O)/C=C/c2ccc(C)cc2)cc1OCC | 113 | > 284 | > 2.5 | > 284
CC(C)(C)c1ccc([C@@H]2C[C@H]2C(=O)N/N=C/c2ccc(C(F)(F)F)cc2)cc1 | 14 | 19 | 2.1 | 30

SMILES | EC50 (Chikungunya virus) [µM] | EC90 (Chikungunya virus) [µM] | selectivity ratio [1] | CC50 at 120 h [2] [µM]
C/C(=N\NC(=O)/C=C/c1ccccc1)c1ccc(C2CCCCC2)cc1 | > 289 | > 289 | – | –
CC(C)(C)c1ccc(CCC(=O)N/N=C/c2ccc(O)cc2)cc1 | 36.4 | – | – | –
CCOc1ccc(/C=N/NC(=O)CCc2ccccc2)cc1OCC | > 294 | > 294 | – | –
CC(C)(C)c1ccc(/C=C/C(=O)N/N=C/c2ccc(O)cc2)cc1 | – | – | – | 7.3
COc1ccc(/C(C)=N/NC(=O)/C=C/c2ccc(C(C)(C)C)cc2)cc1OC | > 263 | > 263 | – | –
C/C(=N\NC(=O)CCc1ccc(C(C)(C)C)cc1)c1ccc(C2CCCCC2)cc1 | > 82.4 | > 82.4 | – | –
O=C(N/N=C/c1ccc(O)cc1)[C@@H]1C[C@H]1c1ccccc1 | 6.4 | 8.7 | 2.3 | 15
Cc1ccc(/C=N/NC(=O)CCc2ccc(C(C)(C)C)cc2)cc1 | > 100 | > 100 | – | –
CC(C)(C)c1ccc(/C=C/C(=O)N/N=C/c2ccc(C(C)(C)C)cc2)cc1 | > 276 | > 276 | – | –
CC(C)c1ccc(/C=N/NC(=O)/C=C/c2ccc(C(C)(C)C)cc2)cc1 | 2.1 | – | 3.5 | 7.4
C/C(=N\NC(=O)/C=C/c1ccc(C(C)(C)C)cc1)c1ccc(Cl)cc1 | > 282 | > 282 | – | –
CC(C)(C)c1ccc(/C=C/C(=O)N/N=C/c2ccccc2)cc1 | 5.8 | 87.5 | 3.8 | 22.1
Cc1ccc(/C=C/C(=O)N/N=C/c2ccc(C)cc2)cc1 | > 359 | > 359 | – | –
CCOc1ccc(/C=N/NC(=O)CCc2ccc(C(C)(C)C)cc2)cc1OCC | > 11 | > 11 | – | –
O=C(CCc1ccccc1)N/N=C/c1ccc(C2CCCCC2)cc1 | > 96 | > 96 | – | –
CC(C)(C)c1ccc(/C=C/C(=O)NCc2ccc(-c3ccccc3)cc2)cc1 | 2.9 | > 271 | – | 4.3
C/C(=N\NC(=O)/C=C/c1ccc(C(C)(C)C)cc1)c1ccc(C2CCCCC2)cc1 | > 248 | > 248 | – | –
C/C(=N\NC(=O)[C@@H]1C[C@H]1c1ccccc1)c1ccc(C2CCCCC2)cc1 | 32 | 44 | 3.1 | 101
O=C(/C=C/c1ccccc1)NCc1ccc(-c2ccccc2)cc1 | > 319 | > 319 | – | –
